Data set [1] relates to Entamoeba histolytica. The data set can be described thus: Antiamoebic activity against Entamoeba histolytica HM-1:IMSS trophozoites after 72 hrs by eosin staining based microdilution method. The class given is functional. The essentials: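 Trophozoites grown in Diamond TYIS-33 medium. Compounds in DMSO, 1 mg/mL stock, two-fold serial dilutions. 1.7 x 10⁴ organisms/well, plate gassed with nitrogen 10 min, 37 °C for 72 h. Wells washed with 0.9% NaCl, fixed with methanol, stained with 0.5% eosin for 15 min, dye released with 0.1 N NaOH, OD 490 nm. IC50 from linear regression of % inhibition vs log dose. Triplicate wells, repeated thrice.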

Data set [2] deals with T1, Thioredoxin reductase (Entamoeba histolytica, UniProt C4LW95).
T1 sequence (C4LW95 whole entry): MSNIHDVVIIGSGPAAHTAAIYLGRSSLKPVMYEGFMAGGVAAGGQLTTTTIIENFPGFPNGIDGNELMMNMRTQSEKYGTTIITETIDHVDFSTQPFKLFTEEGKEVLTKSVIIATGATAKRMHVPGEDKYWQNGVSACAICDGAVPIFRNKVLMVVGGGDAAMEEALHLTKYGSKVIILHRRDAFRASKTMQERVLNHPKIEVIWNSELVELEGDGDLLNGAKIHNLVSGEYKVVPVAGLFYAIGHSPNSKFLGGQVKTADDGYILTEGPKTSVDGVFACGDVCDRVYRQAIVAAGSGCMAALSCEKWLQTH
The data set can be described thus: Inhibition of Entamoeba histolytica thioredoxin reductase.

Data set [3] can be described thus: Inhibition of Entamoeba histolytica O-acetyl-L-serine sulfohydrolase preincubated with enzyme followed by TNB substrate addition measured after 30 mins by UV-Visible spectrophotometric method. The note with it: in the assay text read “OAS substrate” for “TNB substrate”. The essentials:
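Recombinant EhOASS (90 μg) in 100 mM HEPES pH 7.0 with […], inhibitor 0.25–500 μM, preincubated 30 min at room temperature. Reaction started with O-acetyl-L-serine. TNB disappearance followed at 412 nm. % decrease in activity taken relative to the uninhibited reaction. IC50 from % inhibition vs log inhibitor concentration.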

Data set [4] is described as follows: Cytotoxicity against CHO cells assessed as reduction in cell viability after 72 hrs by MTT assay. The class given is toxicity, cell-based, Cricetulus griseus. The note with it: for IC50 at 72 h: Chinese hamster, CHO cells; for Activity: chinese hamster, cho, 72 h. The essentials: (§1)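 Chinese hamster ovary cells in RPMI with 10% FBS and 1% penicillin-streptomycin-neomycin. 5,000 cells/well, in triplicate, exposed to compound or vehicle DMSO at 37 °C, 5% CO2 for 48 h or 72 h. MTT (5 mg/mL in PBS) added for 4 h, formazan dissolved in DMSO, absorbance at 570 nm. Viability expressed as % of DMSO control.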
(Formazan colour is commonly taken as a measure of viable cells.)

Data set [5] is described as follows: Cytotoxicity against CHO cells assessed as reduction in cell viability at 2.5 to 50 uM after 48 hrs by MTT assay. The class given is toxicity, cell-based, Cricetulus griseus. The note with it: chinese hamster. The essentials:
as §1

Data set [6] in a line: Cytotoxicity against CHO cells assessed as reduction in cell viability at 50 uM after 72 hrs by MTT assay. The note with it: chinese hamster. It is filed as toxicity, cell-based, Cricetulus griseus. The essentials: as §1
Data set [7] in a line: Cytotoxicity against CHO cells assessed as reduction in cell viability after 48 hrs by MTT assay. The class given is toxicity, cell-based, Cricetulus griseus. The note with it: for IC50 at 48 h: Chinese hamster, CHO cells; for Activity: chinese hamster, cho, 48 h. A digest of the protocol:
as §1

Data set [8] in a line: Cytotoxicity against CHO cells assessed as reduction in cell viability at 100 uM after 48 hrs by MTT assay. The class given is toxicity, cell-based, Cricetulus griseus. To be noted: chinese hamster. A digest of the protocol: as §1
Data set [9] in a line: Cytotoxicity against CHO cells assessed as reduction in cell viability at 2.5 to 25 uM after 72 hrs by MTT assay. To be noted: chinese hamster. The class given is toxicity, cell-based, Cricetulus griseus. A digest of the protocol:
as §1

Bounds are passed on as bounds.

For the molecule `S=C(NCc1ccco1)Nc1ccccc1`, the IC50 (usually the concentration that inhibits the measured activity by half) in data set [1] came out at 8.22 µM.

Take `O=C1/C(=C/c2ccc3c(c2)OCO3)S/C(=N\c2ccccc2)N1Cc1ccco1`: the Ki (commonly the dissociation constant of the complex between target and ligand, obtained from inhibition or displacement) in data set [2] is 27 µM; in data set [3], 343 µM. 2.97 µM corresponded to half-maximal inhibition in [1] (IC50).

Take `CCOc1ccc(/C=C2\S/C(=N\c3ccccc3)N(Cc3ccco3)C2=O)cc1`: the Ki in data set [2] was 4.66 µM; in data set [3], 149 µM. The same molecule came in with an IC50 in data set [1] of 2.03 µM.

As for `COc1ccc(/C=C2\S/C(=N\c3ccccc3)N(Cc3ccco3)C2=O)cc1OC`, in [4], the IC50 at 72 h was > 250 µM. For the same molecule, the Activity entry in data set [4] is given as “Dose-dependent effect”; in data set [5], “Non-Toxic”; in [6], “Non-Toxic”; in data set [7] it was “Dose-dependent effect”; in [8] it was “Non-Toxic”; in data set [9], “Non-Toxic”. Besides, in data set [2], the affinity, expressed as Ki, was 0.68 µM. Further, the IC50 at 48 h in data set [7] is > 400 µM. Further, in data set [1], the IC50 is 0.47 µM.

For the molecule `O=C(CSc1nc(O)cc(=O)[nH]1)c1c[nH]c2ccccc12`, the affinity in data set [3] corresponds to a Ki of 25.6 µM.

Consider `O=C1/C(=C/c2ccccn2)S/C(=N\c2ccccc2)N1Cc1ccco1`, for which, in [4], the IC50 at 72 h was > 250 µM. Besides, the Activity entry in data set [4] was “Dose-dependent effect”; in data set [5] it was “Non-Toxic”; in data set [6], “Non-Toxic”; in data set [7], “Dose-dependent effect”; in [8], “Non-Toxic”; in [9], “Non-Toxic”. The same molecule showed a Ki in data set [2] of 0.39 µM. In data set [7], the IC50 at 48 h is > 400 µM. The same molecule came in with an IC50 in [1] of 0.27 µM.

With `Cc1ccc(/C=C2\S/C(=N\c3ccccc3)N(Cc3ccco3)C2=O)cc1`, the IC50 at 72 h in data set [4] stood at 185 µM. The Activity result was “Dose-dependent effect” in data set [4], “Non-Toxic” in data set [5], “Dose-dependent effect” in data set [7] and “Non-Toxic” in [9]. This molecule had a Ki in data set [2] of 2.82 µM. Also, in [7], the half-inhibitory concentration (IC50) at 48 h turned out to be 421 µM. The concentration for half-maximal inhibition (IC50) in [1] was found to be 1.48 µM.

As to `COc1ccc(/C=C2\S/C(=N\c3ccccc3)N(Cc3ccco3)C2=O)cc1`, in data set [4], the IC50 at 72 h was > 250 µM. Further, the Activity result is given as “Dose-dependent effect” in data set [4], “Non-Toxic” in data set [5], “Dose-dependent effect” in data set [7] and “Non-Toxic” in data set [9]. In [2], this molecule gave an inhibition constant Ki of 2.07 µM. For the same molecule, the IC50 at 48 h in data set [7] is > 400 µM. The molecule also had an IC50 in data set [1] of 1.35 µM.

With `O=C1CS/C(=N\c2ccccc2)N1Cc1ccco1`, the Ki is 337 µM in [2] and 2240 µM in data set [3]. Moreover, the IC50 in data set [1] worked out at 3.57 µM.

Turning to `O=C1/C(=C/c2ccccc2)S/C(=N\c2ccccc2)N1Cc1ccco1`, the Ki stood at 10.9 µM in data set [2] and 58 µM in data set [3]. The IC50 in data set [1] amounted to 2.25 µM.

For `COc1cc(/C=C2\S/C(=N\c3ccccc3)N(Cc3ccco3)C2=O)cc(OC)c1OC`, the 50% inhibitory concentration (IC50) at 72 h in [4] is > 250 µM. The Activity entry in data set [4] is given as “Dose-dependent effect”; in data set [5], “Non-Toxic”; in data set [7] it was “Dose-dependent effect”; in [9], “Non-Toxic”. In data set [2], this molecule came in with a Ki of 1.05 µM. In addition, the IC50 at 48 h in data set [7] is > 400 µM. In data set [1], this molecule showed an IC50 of 1.24 µM.

Consider `O=C1/C(=C/c2ccc([N+](=O)[O-])cc2)S/C(=N\c2ccccc2)N1Cc1ccco1`, for which the Ki in data set [2] came to 16.1 µM; in [3] it was 98.6 µM. Moreover, half-maximal inhibition in data set [1] (IC50) required 2.87 µM.

For `CC(C)Oc1ccc(/C=C2\S/C(=N\c3ccccc3)N(Cc3ccco3)C2=O)cc1`, the Ki in data set [2] came out at 5.68 µM; in data set [3], 54.8 µM. In data set [1], this molecule yielded an IC50 of 2.2 µM.

Regarding `COc1ccc(OC)c(/C=C2\S/C(=N\c3ccccc3)N(Cc3ccco3)C2=O)c1`, the IC50 at 72 h in data set [4] was > 250 µM. For the same molecule, the Activity entry is on record as “Dose-dependent effect” in data set [4]; “Non-Toxic” in data set [5]; “Non-Toxic” in data set [6]; “Dose-dependent effect” in data set [7]; “Non-Toxic” in [8]; “Non-Toxic” in data set [9]. Also, the inhibition constant Ki in [2] came out at 0.69 µM. In data set [7], the half-inhibitory concentration (IC50) at 48 h was > 400 µM. Moreover, in data set [1], 0.67 µM corresponded to half-maximal inhibition (IC50).

In the case of `O=C1/C(=C/c2ccc(Cl)cc2)S/C(=N\c2ccccc2)N1Cc1ccco1`, the Ki in data set [2] was determined as 6.23 µM; in [3] it was 84.3 µM. The same molecule returned a half-maximal inhibitory concentration (IC50) in data set [1] of 2.33 µM.

Take `O=C1/C(=C/c2ccc(O)cc2)S/C(=N\c2ccccc2)N1Cc1ccco1`: the IC50 at 72 h in data set [4] was > 250 µM. The Activity result is given as “Dose-dependent effect” in [4], “Non-Toxic” in [5], “Dose-dependent effect” in [7] and “Non-Toxic” in [9]. This molecule displayed an inhibition constant Ki in data set [2] of 0.73 µM. Further, the IC50 at 48 h in data set [7] worked out at 400 µM. This molecule gave an IC50 in data set [1] of 1.04 µM.

In the case of `O=C1/C(=C/c2cccc([N+](=O)[O-])c2)S/C(=N\c2ccccc2)N1Cc1ccco1`, the figures for the inhibition constant (Ki) in data set [2] and in data set [3] were 3.56 µM and 46.8 µM, respectively. In [1], this molecule yielded a concentration for half-maximal inhibition (IC50) of 1.95 µM.

Regarding `O=C1/C(=C/c2cccc(Cl)c2)S/C(=N\c2ccccc2)N1Cc1ccco1`, the results for the Ki in [2] and in data set [3] were 3.16 µM and 45.8 µM, respectively. The IC50 in [1] is 1.95 µM.

For the molecule `Cc1ncc([N+](=O)[O-])n1CCn1cc(-c2ccccn2)nn1`, the Ki in data set [2] is 2.88 µM.

As to `Cc1ncc([N+](=O)[O-])n1CCO` [METRONIDAZOLE], the half-maximal inhibitory concentration (IC50) at 72 h in data set [4] came out at 280 µM. The Activity result in data set [5] and in data set [9] was “Non-Toxic” each time. The values for the Ki in data set [2] and in data set [3] were 3.3 µM and 42.6 µM, respectively. In data set [7], the IC50 at 48 h was > 400 µM.

The values are drawn from ChEMBL document CHEMBL3871276, “Synthesis, antiamoebic and molecular docking studies of furan-thiazolidinone hybrids” (Eur J Med Chem, 2016).
